Compound activity from PubChem BioAssay.
SR-BI DiI inh: blocks mouse SR-BI lipid uptake from DiI-HDL; inhibition, % at 12.5 µM; Q61009; 320,000 compounds, 0.96% hits; ldlA[mSR-BI] CHO cells, DiI-HDL uptake fluorescence, 3 h;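 active means mean replicate inhibition of at least 70% and a set share of replicates each scoring 70 or more; inconclusive means meets just one of the two criteria; inactive means fails both criteria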;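 further: 0% = median of neutral control wells and 100% = median of positive control wells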
Target sequence (Q61009 whole entry, looked up): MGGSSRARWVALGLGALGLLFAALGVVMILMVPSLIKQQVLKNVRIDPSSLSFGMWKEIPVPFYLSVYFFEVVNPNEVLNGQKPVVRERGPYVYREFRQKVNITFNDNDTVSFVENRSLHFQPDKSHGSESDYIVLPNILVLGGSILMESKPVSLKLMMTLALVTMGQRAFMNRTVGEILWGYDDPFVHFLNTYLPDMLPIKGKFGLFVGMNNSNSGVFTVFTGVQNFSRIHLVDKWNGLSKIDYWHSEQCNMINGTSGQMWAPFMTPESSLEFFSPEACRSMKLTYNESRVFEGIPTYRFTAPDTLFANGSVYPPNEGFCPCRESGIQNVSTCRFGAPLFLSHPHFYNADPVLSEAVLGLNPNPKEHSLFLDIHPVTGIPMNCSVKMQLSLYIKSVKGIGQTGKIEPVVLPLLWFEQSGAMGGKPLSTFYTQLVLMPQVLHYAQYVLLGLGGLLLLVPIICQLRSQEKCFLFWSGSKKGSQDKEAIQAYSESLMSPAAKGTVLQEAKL
MITF TRPM1 HTS: activators of MITF-driven TRPM1 promoter activity in SK-MEL-5 cells; SK-MEL-5 TRPM1-promoter luciferase, 24 h; % of positive control, neutral wells = 0; activation, % at 12.5 µM; 300,000 compounds, 0.75% hits; AID 588334;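 active means mean activation of at least 80% with every replicate also reaching 80%; inconclusive means mean reaches 80% but some replicate falls short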;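 further: 0% = neutral control wells and 100% = parthenolide positive control wells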
HSF-1 act: increases HSF-1 driven luciferase reporter signal. NIH3T3-HGL HSF-1 luciferase reporter, MG132, 8 h; 100% = twice DMSO control signal. activation, % at 9 µM. 300,000 compounds, 1.7% hits. AID 504408;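 active means mean replicate activation of at least 50% with a set share of replicates each reaching 50%; inconclusive means only one of those two conditions met; inactive means mean below 50% and too few replicates reaching it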;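 further: 0% = median of the neutral control wells and 100% = twice that signal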
Wnt act: Wnt/beta-catenin pathway activation; activation, % at 9.35 µM; 300,000 compounds, 1.2% hits; Wnt/beta-catenin reporter cell assay, activator, plate reader; in the data active means activation above about 30%, passing the limit was not always enough; inconclusive means no clear call, values can overlap the other calls;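 further: 0% = neutral control wells and 100% = positive control wells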
SR-BI uptake up: SR-BI HDL lipid transfer activation | CHO ldlA[mSR-BI] cells, DiI-HDL uptake fluorescence, 3 h; 100 = double the neutral-control signal | activation, % at 12.5 µM | 320,000 compounds, 0.096% hits | AID 504775;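 active means mean replicate activation of at least 60% and every replicate at or above 60%; inconclusive means mean or all-replicate condition met, but not both; inactive means mean below 60% and not all replicates reaching 60%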;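 further: 0% = median plate neutral-control signal and 100% = twice that signal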
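Test system: SR-BI-overexpressing, LDLR-lacking CHO cells; Also added: labelled HDL, 10 µg/mL; Measured by: bottom-read cell fluorescence after medium removal, ex 550/em 595 nm; Timing: 3 h uptake period with compound, 37 °C; Buffer or medium: F12, 0.5% BSA, 25 mM HEPES; Doses: single compound concentration, delivered by pin transfer.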
DiI quencher: quenches DiI-HDL fluorescence, an SR-BI assay artifact; shares compounds with SR-BI DiI inh; cell-free DiI-HDL fluorescence quenching, 30 min; AC50, µM (series often up to 35 µM), without a hit: top-dose activity change, negative = quenching; 470 compounds, 20% hits; AID 540326;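 active means quenching, a falling signal, with AC50 below a set limit tied to the top valid dose, actives reach about 32 µM in these data; inconclusive means no clear call, values can overlap the other calls; inactive means rising signal, and the rest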
Active calls of the source: *; ? = inconclusive; · = no result given. This is a sample that favours compounds with a hit; in the whole collection about 3.6% have one here.

SMILES	SR-BI DiI inh	MITF TRPM1 HTS	HSF-1 act	Wnt act	SR-BI uptake up	DiI quencher
Cc1cc(C)cc(N(CCC#N)C(=O)COC(=O)CCc2c[nH]c3ccccc23)c1	?	-1	·	-3	-74	-13%
CC(C)CN(C(=O)COC(=O)C12CC3CC(CC(O)(C3)C1)C2)C1CCS(=O)(=O)C1 (configuration not stated)	9	·	15	4	-9	-6%
CC(NS(=O)(=O)c1cccc(Cl)c1F)[C@H](O)c1ccccc1 (some centres not stated)	·	·	·	-2	·	·
O=C(O)CC(C(=O)Nc1cccc(C(F)(F)F)c1)C1CCCO1 (configuration not stated)	-17	·	-3	-7	17	-3%
Cc1ccc(/C=C/C(=O)Nc2sc3c(c2C#N)CCCC3)o1	75*	28	-8	14	-75	-5%
COc1ccc(OC)c(CCNC(=O)c2ccc(NC3=NC4CS(=O)(=O)CC4S3)cc2)c1 (configuration not stated)	83*	·	0	0	-83	2%
COc1ccccc1CNC(=O)C1CCC(CNC(=O)[C@@H]2Cc3ccccc3CN2)CC1 (some centres not stated)	77*	-18	8	-1	-77	-5%
COc1cccc(-c2csc(N3CCN(C(=S)Nc4cccc(Cl)c4)CC3)n2)c1	79*	15	0	-1	-79	-6%
CC(C)c1cc(CNC(=O)C2CCC(=O)N(CCc3ccc(Cl)cc3)C2)on1 (configuration not stated)	78*	-9	6	-2	-78	-1%
CCOC(=O)Nc1cccc(NC(=O)c2cc(OC)cc(OC)c2)c1	74*	7	7	·	-74	10%
O=C(O)c1cc(N2C(=O)C=CC2=O)cc(N2C(=O)C=CC2=O)c1	-9	20	·	-4	9	-3%
Cc1cc(C)c(C)c(OCC(=O)O/N=C(\N)c2ccncc2)c1	·	18	6	5	·	·
COc1cc(/C=C\C(=O)NCc2ccc3c(c2)cc(C)n3C)cc(OC)c1OC	78*	·	41	-9	-78	-4%
Cc1ccc([C@H]2C[C@@H](n3cc(COC(=O)c4ccccc4)nn3)[C@H](O)CN2C(=O)C2CCCCC2)cc1	·	·	·	0	·	·
O=C(Nc1ccccc1)NC1CC2CCC(C1)N2Cc1nnnn1Cc1ccc2c(c1)OCO2 (configuration not stated)	?	-5	26	1	-71	1%
CCOC(=O)c1cccc(NC(=O)Nc2cc(OC)ccc2OC)c1	109*	1	5	-5	-109	4.8µM*
CCCn1cnc2c(SCc3ccccc3Cl)nc(N)nc21	-9	8	·	-4	9	·
COc1ccc(S(=O)(=O)N2CCC(C(=O)NN3CCCCC3)CC2)cc1OC	-9	-4	·	3	9	-2%
S=C1CC2CCCC(C2)N1 (configuration not stated)	5	10	·	0	-5	·
Cc1ccc(NS(=O)(=O)c2ccc(C(=O)NNC(=O)c3ccccc3O)cc2)cc1	120*	-16	-3	-8	-120	0.46µM*
CCOC(=O)C1CCN(C(=O)c2ccc3c(=O)n4nc(Nc5ccccc5OC)sc4nc3c2)CC1	·	·	·	-1	·	·
CCN1C(=O)CSC1=Nc1ccc(C(=O)OC)cc1	·	·	·	-2	·	·
CC1(c2ccccc2)NC(=S)N2C1NC(=S)N2c1ccccc1 (configuration not stated)	-11	4	10	·	11	·
C=CCOC(=O)c1cn(CC)c2nc(C)ccc2c1=O	-12	-9	6	0	12	·
O=C(NN=Cc1ccco1)C(=O)Nc1cccc(C(F)(F)F)c1	·	·	·	-2	·	·
SMILES	SR-BI DiI inh	MITF TRPM1 HTS	HSF-1 act	Wnt act	SR-BI uptake up	DiI quencher
COc1ccc(Nc2nc(-c3ccccc3O)nc3ccccc23)cc1	52	3	26	1	-52	·
COc1nc(=O)n(C2C=CC(=O)O2)cc1F (configuration not stated)	·	·	·	3	·	·
CCOC(=O)C(C)(C)Sc1nc2c(cnn2-c2ccc(F)cc2)c(=O)[nH]1	77*	16	16	-1	-77	-6%
CCCC(=O)Nc1ccc(Cl)c(NC(=O)c2cccc(OC)c2)c1	78*	1	15	-3	-78	2%
CCCc1nc2c(C)cc(Br)cn2c1Cc1ccccc1OC	·	·	·	-2	·	·
O=C(Nc1cc(-c2nc3ncccc3o2)ccc1Cl)c1cccs1	22	0	-7	11	-22	·
COc1ccc(CCn2c(C)cc(C(=O)CSc3nnc(N)s3)c2C)cc1	27	·	14	·	-27	·
CCCC(=O)N1CCc2cc(-c3nc(N)sc3C)ccc21	75*	69	22	0	-75	-9%
COc1ccc(COC(=O)c2ccc(Br)c(S(=O)(=O)N3CCOCC3)c2)cc1F	74*	1	12	-1	-74	2%
CCSCC1COC(c2cccn2Cc2ccc(C)cc2)=N1 (configuration not stated)	?	1	1	-13	-70	-5%
O=C(COc1ccc(F)c(Cl)c1)Nc1ccc(N2CCOCC2)cc1	47	-13	·	-2	-47	·
Cc1cc(=O)[nH]c(N/N=C/c2sccc2C)n1	11	0	-28	2	-11	·
C[C@@H]1COc2cc(NCCCN3CCOCC3)ccc2S(=O)(=O)N1	·	·	·	-3	·	·
COc1cc2c(cc1OC)CN(c1ccc(-c3ccccc3OC)nn1)CC2	45	-9	41	·	-45	·
COCCNC(=S)NN=C1CCCCCC1	-13	1	-53	-1	13	·
O=C1C(Br)=C(c2ccccc2)C(c2ccccc2)=C1c1ccccc1	15	-77	·	·	-15	·
COc1cc2c(cc1NC(=O)C(F)(F)F)-c1ccc(NC(=O)C(F)(F)F)cc1C2	59	31	·	6	-59	·
COc1ccc(C(C(=O)Nc2c(C)cccc2C)n2c(=O)c(-c3ccco3)nc3ccccc32)cc1 (configuration not stated)	·	·	·	-4	·	·
N#Cc1ccccc1S(=O)(=O)N1CCN(C(=O)C2CC(=O)N(c3ccc4c(c3)OCCO4)C2)CC1 (configuration not stated)	-1	5	·	3	1	-10%
COCCCNc1nc2c(-c3cccc(C)c3)nnn2c2ccccc12	103*	·	-2	-5	-103	10%
COc1cc(OC)cc(C(=O)N[C@H](C(=O)Nc2nc(-c3cc(OC)ccc3OC)cs2)C(C)C)c1	?	20	9	-7	-71	-1%
